From ChEMBL document CHEMBL1152541, “Staurosporine tethered peptide ligands that target cAMP-dependent protein kinase (PKA): optimization and selectivity profiling” (Bioorg Med Chem, 2009) come the findings set out here.

The target in assay [1] is Receptor-type tyrosine-protein kinase FLT3 (Homo sapiens) (UniProt P36888). Put plainly: Binding affinity to human FLT3 at 500 nM by cell-based competition binding assay relative to control in presence of DTT. The method in brief:
(§1)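 Commercial (Ambit) competitive kinase-binding panel of 90 kinases measured the binding profile. Run under reducing conditions of 7.5 mM DTT. Binding is expressed relative to control.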

The target of assay [2] is MAP kinase-interacting serine/threonine-protein kinase 2 (Homo sapiens) (UniProt Q9HBH9). Nature of the assay: Binding affinity to human MKNK2 at 500 nM by cell-based competition binding assay relative to control in presence of DTT.
Assay [3] is described as follows: Ratio of compound to staurosporine binding affinity to PKA in presence of DTT.
In assay [4] the target is Casein kinase I isoform gamma-2 (Homo sapiens) (UniProt P78368). Nature of the assay: Binding affinity to human CSNK1G2 at 200 nM by cell-based competition binding assay relative to control in presence of DTT. Summed up:
as §1

For assay [5], the target named is Tyrosine-protein kinase BTK (Homo sapiens) (UniProt Q06187). Nature of the assay: Binding affinity to human BTK at 200 nM by cell-based competition binding assay relative to control in presence of DTT. Summed up:
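Kinase binding profiling ran on a commercial (Ambit) competitive binding screen against a panel of 90 kinases. The screen used reducing conditions with 7.5 mM DTT. To withstand the DTT, the bivalent ligand was tested as its amide isostere, with the disulfide replaced. A staurosporine derivative carrying a 3 β-alanine linker was run as the reference compound.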

Assay [6] deals with T1, Protein kinase C epsilon type (Homo sapiens) (UniProt Q02156).
T1 sequence (whole entry): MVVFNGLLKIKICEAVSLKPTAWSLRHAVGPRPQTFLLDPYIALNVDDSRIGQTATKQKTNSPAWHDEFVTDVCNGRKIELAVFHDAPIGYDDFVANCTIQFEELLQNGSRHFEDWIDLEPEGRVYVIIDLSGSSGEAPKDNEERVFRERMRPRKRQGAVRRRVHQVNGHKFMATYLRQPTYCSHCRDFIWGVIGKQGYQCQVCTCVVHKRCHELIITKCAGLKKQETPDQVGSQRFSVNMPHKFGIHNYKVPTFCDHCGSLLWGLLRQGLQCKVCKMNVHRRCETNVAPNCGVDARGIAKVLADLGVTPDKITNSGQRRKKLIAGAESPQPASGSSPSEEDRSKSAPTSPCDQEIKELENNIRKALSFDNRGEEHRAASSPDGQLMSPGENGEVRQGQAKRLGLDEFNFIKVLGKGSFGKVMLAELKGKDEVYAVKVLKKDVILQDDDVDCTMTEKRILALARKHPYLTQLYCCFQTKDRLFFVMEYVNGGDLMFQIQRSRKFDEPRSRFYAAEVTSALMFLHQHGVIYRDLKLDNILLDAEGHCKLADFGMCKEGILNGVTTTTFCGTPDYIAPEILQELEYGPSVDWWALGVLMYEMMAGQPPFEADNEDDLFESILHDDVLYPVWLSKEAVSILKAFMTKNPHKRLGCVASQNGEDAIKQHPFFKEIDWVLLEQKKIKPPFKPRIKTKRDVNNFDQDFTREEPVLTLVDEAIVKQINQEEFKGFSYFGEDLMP
Put plainly: Binding affinity to human PRKCepsilon at 200 nM by cell-based competition binding assay relative to control in presence of DTT.

The target of assay [7] is Serine/threonine-protein kinase PAK 1 (Homo sapiens) (UniProt Q13153). Put plainly: Binding affinity to human PAK1 at 200 nM by cell-based competition binding assay relative to control in presence of DTT.
Assay [8] deals with Casein kinase I isoform delta (Homo sapiens) (UniProt P48730). Nature of the assay: Binding affinity to human CSNK1D at 200 nM by cell-based competition binding assay relative to control in presence of DTT. The method in brief: as §1
Assay [9] can be described thus: Inhibition of PKA assessed as [gamma-32P]ATP labeling of kemptide at 33 to 100 nM by liquid scintillation counting in presence of DTT.
Assay [10] has as its target T2, Tyrosine-protein kinase JAK3 (Homo sapiens) (UniProt P52333).
T2 sequence (whole entry): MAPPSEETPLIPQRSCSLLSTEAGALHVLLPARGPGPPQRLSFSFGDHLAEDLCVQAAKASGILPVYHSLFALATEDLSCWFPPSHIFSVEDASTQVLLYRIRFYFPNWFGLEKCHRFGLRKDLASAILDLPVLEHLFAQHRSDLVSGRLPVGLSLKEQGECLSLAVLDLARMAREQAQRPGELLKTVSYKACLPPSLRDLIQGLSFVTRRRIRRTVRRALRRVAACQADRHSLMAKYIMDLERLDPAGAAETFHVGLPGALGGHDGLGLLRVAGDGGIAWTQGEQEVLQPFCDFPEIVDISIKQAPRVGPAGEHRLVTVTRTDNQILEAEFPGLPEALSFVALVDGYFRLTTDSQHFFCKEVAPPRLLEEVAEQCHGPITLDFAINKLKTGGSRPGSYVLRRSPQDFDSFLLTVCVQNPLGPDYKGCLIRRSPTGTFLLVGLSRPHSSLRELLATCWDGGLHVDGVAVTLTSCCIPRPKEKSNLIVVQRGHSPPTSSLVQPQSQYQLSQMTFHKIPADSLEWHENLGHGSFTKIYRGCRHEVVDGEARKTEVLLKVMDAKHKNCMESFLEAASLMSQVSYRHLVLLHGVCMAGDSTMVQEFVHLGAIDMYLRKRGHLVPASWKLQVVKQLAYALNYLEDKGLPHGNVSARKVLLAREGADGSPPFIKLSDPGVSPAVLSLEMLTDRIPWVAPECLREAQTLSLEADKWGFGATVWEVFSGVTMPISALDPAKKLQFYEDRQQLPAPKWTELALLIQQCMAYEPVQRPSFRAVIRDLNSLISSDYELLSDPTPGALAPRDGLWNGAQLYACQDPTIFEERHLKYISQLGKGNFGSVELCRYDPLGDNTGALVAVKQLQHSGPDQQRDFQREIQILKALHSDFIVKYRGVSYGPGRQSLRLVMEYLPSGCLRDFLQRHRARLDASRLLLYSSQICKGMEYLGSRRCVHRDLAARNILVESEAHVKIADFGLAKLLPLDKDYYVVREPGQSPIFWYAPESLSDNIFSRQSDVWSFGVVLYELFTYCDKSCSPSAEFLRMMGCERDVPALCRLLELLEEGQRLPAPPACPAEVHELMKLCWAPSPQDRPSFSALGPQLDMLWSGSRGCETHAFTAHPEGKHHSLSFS
Nature of the assay: Binding affinity to human JAK3 kinase domain 2 at 50 nM by cell-based competition binding assay relative to control in presence of DTT. The method in brief:
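Competition binding screen (Ambit) across a panel of 90 kinases, scoring test ligand displacement of each kinase's binding relative to control. The screen ran under reducing conditions with 7.5 mM DTT.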

Assay [11] addresses Cyclin-dependent kinase 16 (Homo sapiens) (UniProt Q00536). Put plainly: Binding affinity to human PCTK1 at 50 nM by cell-based competition binding assay relative to control in presence of DTT.
Assay [12] addresses Hepatocyte growth factor receptor (Homo sapiens) (UniProt P08581). Put plainly: Binding affinity to human MET at 50 nM by cell-based competition binding assay relative to control in presence of DTT.

Calls of active or inactive are those of the source. The rule behind the calls is not given here. *1 amine or outer side, *2 acyl side, *3 side chain or, on linkers, in order; H or OH if unused. Where a SMILES comes first, the peptide text is derived from it. Bridges are numbered along the chain shown (N, C = ends). [ ]: non-standard residue; d: D form. The star is where a group is joined. Staurosporine = CO[C@@H]1[C@H](N(C)*)C[C@H]2O[C@]1(C)n1c3ccccc3c3c4c(c5c6ccccc6n2c5c31)C(=O)NC4; Suc = O=C(CCC(=O)[*:2])[*:1]; Dap = NC[C@H](N)C(=O)O; βAla = NCCC(=O)O

Cyclin-dependent kinase 16 (Homo sapiens), sequence (Q00536 whole entry): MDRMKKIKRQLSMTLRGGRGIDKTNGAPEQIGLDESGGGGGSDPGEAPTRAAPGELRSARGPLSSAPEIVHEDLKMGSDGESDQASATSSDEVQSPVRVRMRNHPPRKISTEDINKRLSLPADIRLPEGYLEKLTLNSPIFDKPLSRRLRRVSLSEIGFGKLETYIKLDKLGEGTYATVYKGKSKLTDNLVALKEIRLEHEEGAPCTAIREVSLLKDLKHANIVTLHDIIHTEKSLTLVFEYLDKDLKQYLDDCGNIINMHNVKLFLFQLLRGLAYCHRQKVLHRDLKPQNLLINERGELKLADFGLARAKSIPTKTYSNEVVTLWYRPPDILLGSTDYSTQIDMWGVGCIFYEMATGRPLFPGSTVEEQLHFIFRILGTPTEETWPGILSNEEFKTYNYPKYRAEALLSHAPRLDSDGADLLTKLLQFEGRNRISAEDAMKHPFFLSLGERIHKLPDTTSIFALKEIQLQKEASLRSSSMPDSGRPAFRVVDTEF
Hepatocyte growth factor receptor (Homo sapiens), sequence (P08581 whole entry): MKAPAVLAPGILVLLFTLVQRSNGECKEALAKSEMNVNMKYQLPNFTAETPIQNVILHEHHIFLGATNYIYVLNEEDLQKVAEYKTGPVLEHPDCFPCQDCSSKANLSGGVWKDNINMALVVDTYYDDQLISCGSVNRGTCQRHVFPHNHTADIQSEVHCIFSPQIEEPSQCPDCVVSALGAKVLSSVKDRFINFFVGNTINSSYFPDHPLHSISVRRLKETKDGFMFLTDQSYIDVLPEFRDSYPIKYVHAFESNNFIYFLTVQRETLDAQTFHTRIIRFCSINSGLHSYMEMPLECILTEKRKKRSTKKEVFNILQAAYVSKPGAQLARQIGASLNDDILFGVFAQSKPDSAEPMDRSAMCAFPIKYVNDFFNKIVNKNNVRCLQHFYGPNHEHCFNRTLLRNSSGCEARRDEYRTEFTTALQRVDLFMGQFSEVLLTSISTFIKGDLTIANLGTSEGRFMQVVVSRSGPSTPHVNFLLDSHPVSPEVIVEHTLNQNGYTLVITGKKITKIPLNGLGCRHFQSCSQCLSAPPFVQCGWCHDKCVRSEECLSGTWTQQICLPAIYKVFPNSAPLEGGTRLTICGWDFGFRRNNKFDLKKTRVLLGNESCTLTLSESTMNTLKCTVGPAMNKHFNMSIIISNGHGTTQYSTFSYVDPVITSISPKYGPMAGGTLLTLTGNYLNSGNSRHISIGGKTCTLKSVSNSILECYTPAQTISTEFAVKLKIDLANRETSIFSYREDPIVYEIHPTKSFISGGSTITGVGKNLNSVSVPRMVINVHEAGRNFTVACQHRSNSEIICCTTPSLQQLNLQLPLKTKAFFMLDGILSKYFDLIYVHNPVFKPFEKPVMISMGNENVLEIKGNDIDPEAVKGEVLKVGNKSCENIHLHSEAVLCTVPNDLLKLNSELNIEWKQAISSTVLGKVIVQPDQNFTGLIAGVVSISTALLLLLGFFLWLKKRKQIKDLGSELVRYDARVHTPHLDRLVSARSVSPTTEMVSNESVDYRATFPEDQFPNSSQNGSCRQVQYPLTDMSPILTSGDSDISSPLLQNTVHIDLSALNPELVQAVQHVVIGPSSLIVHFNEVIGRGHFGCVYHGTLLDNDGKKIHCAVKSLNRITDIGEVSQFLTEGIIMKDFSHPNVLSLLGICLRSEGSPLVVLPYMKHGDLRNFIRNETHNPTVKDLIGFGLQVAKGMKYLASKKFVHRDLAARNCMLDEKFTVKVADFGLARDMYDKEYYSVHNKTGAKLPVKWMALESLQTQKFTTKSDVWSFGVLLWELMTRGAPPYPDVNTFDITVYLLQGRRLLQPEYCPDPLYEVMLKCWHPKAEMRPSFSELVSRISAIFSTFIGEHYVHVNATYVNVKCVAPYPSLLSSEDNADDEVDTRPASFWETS
Tyrosine-protein kinase BTK (Homo sapiens), sequence (Q06187 whole entry): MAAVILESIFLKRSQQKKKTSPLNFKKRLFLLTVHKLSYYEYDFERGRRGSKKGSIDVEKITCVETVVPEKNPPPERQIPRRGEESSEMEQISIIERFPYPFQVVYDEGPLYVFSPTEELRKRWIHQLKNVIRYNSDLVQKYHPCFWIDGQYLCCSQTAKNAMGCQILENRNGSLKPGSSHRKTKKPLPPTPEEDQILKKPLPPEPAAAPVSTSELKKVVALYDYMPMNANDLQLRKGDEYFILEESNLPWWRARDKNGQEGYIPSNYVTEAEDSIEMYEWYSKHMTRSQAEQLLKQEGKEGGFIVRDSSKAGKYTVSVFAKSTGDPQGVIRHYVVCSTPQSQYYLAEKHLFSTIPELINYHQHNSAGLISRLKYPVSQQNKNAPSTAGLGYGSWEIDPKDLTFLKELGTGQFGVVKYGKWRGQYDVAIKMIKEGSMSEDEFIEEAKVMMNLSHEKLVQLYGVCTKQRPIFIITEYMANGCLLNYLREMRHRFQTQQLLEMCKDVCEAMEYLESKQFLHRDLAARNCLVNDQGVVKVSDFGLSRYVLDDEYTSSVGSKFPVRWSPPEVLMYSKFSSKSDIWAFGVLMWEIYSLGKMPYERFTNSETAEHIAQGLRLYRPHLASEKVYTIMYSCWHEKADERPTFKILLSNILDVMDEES
MAP kinase-interacting serine/threonine-protein kinase 2 (Homo sapiens), sequence (Q9HBH9 whole entry, looked up): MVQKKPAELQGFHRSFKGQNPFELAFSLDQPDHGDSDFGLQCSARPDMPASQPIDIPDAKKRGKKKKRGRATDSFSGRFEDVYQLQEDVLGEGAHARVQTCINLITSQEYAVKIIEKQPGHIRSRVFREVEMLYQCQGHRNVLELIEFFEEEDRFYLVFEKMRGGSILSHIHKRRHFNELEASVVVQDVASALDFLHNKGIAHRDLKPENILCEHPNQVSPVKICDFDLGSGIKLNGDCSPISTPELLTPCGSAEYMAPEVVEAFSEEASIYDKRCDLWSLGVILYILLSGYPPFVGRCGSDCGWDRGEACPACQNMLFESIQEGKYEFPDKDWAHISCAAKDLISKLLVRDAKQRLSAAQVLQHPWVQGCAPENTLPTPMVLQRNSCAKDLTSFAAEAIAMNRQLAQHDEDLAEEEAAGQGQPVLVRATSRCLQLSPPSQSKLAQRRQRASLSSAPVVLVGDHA
Serine/threonine-protein kinase PAK 1 (Homo sapiens), sequence (Q13153 whole entry, canonical isoform): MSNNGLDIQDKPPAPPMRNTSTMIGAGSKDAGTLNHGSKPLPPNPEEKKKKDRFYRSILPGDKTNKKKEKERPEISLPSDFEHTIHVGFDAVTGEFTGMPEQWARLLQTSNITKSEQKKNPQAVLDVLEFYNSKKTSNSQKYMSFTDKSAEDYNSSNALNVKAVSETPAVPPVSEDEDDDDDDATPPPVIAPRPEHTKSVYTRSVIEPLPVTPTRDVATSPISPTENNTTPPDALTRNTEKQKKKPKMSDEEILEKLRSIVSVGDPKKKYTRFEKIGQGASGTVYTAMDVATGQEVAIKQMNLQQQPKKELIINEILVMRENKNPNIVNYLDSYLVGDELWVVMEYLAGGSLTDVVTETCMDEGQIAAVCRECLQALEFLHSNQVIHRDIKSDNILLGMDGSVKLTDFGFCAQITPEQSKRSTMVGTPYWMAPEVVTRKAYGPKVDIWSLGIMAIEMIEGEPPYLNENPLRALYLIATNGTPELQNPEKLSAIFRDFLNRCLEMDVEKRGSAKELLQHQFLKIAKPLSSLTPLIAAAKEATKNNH
Receptor-type tyrosine-protein kinase FLT3 (Homo sapiens), sequence (P36888 whole entry): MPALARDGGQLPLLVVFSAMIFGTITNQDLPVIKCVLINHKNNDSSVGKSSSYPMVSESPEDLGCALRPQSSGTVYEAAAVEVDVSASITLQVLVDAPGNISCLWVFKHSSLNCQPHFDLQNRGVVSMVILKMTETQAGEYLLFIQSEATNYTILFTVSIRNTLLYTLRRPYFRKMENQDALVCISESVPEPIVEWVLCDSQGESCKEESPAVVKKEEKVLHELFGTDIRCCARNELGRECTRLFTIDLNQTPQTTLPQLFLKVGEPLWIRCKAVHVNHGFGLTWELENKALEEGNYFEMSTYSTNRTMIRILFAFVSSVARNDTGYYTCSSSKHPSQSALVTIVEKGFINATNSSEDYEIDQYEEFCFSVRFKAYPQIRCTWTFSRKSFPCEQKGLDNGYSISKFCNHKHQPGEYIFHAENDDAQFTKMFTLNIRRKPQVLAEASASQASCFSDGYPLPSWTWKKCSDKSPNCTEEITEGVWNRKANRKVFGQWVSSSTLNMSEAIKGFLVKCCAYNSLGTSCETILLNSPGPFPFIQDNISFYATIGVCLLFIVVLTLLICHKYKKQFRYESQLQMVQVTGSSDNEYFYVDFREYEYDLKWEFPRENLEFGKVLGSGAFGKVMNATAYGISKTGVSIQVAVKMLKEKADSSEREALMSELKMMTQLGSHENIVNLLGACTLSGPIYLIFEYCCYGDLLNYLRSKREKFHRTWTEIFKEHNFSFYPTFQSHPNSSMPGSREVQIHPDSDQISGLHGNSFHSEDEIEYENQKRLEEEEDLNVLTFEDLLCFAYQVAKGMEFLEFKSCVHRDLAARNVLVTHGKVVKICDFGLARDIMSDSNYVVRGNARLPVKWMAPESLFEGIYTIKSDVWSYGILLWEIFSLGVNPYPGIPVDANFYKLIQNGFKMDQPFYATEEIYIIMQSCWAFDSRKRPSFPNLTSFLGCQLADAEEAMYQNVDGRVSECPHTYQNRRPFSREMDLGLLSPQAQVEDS
Casein kinase I isoform gamma-2 (Homo sapiens), sequence (P78368 whole entry, looked up, canonical isoform): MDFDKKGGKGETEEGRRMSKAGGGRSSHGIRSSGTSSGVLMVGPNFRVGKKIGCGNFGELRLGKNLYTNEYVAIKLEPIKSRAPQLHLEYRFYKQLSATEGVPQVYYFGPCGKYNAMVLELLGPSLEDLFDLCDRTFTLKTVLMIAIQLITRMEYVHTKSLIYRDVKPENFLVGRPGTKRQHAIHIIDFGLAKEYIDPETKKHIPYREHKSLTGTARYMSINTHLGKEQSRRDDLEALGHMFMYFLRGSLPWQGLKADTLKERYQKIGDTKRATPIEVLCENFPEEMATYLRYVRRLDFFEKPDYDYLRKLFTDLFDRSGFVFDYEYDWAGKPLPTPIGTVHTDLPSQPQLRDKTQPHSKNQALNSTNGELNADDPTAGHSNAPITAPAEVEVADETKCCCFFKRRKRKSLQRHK

As to `CO[C@@H]1[C@H](N(C)C(=O)CCC(=O)NCCC(=O)NCCC(=O)NCCC(N)=O)C[C@H]2O[C@]1(C)n1c3ccccc3c3c4c(c5c6ccccc6n2c5c31)C(=O)NC4`, the Activity in assay [1] was determined as 0.35%; in [2], 39%. For the same compound, in assay [3], the Selectivity ratio is 14.

For `CO[C@@H]1[C@H](N(C)C(=O)CCC(=O)NCCC(=O)NCCC(=O)NCCC(=O)NCCC(=O)NCCC(=O)NCCC(=O)NCCC(=O)N[C@H]2CSSC[C@@H](C(=O)NCC(N)=O)NC(=O)CNC(=O)[C@H](Cc3ccccc3)NC(=O)[C@H](C(C)C)NC(=O)[C@H](CCCNC(=N)N)NC(=O)[C@H](Cc3ccccc3)NC(=O)[C@H](C(C)C)NC2=O)C[C@H]2O[C@]1(C)n1c3ccccc3c3c4c(c5c6ccccc6n2c5c31)C(=O)NC4` ({Staurosporine-Suc-βAla-βAla-βAla-βAla-βAla-βAla-βAla}-CVFRVFGCG-NH2; disulfide 1-8), the Activity in assay [4] came to 100%; in assay [5], 62%; in assay [6] it was 0%; in assay [7], 14%; in [8] it was 100%. The inhibition entry in assay [9] is “inactive”.

Regarding `CO[C@@H]1[C@H](N(C)C(=O)CCC(=O)NCCC(=O)NCCC(=O)NCCC(=O)NCCC(=O)NCCC(=O)NCCC(=O)NCCC(=O)N[C@H]2CNC(=O)C[C@@H](C(N)=O)NC(=O)CNC(=O)[C@H](Cc3ccccc3)NC(=O)[C@H](C(C)C)NC(=O)[C@H](CCCNC(=N)N)NC(=O)[C@H](Cc3ccccc3)NC(=O)[C@H](C(C)C)NC2=O)C[C@H]2O[C@]1(C)n1c3ccccc3c3c4c(c5c6ccccc6n2c5c31)C(=O)NC4` ({Staurosporine-Suc-βAla-βAla-βAla-βAla-βAla-βAla-βAla}-[Dap]VFRVFGD-NH2; lactam 1-8), the Activity in assay [10] is 16%; in [11], 98%; in assay [12] it was 100%. For the same compound, the inhibition entry in [9] was “Active”.
